According to PubChem BioAssay AID602227 (Southern Research Specialized Biocontainment Screening …, 2012):
Active and inactive are the calls of the source.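 Rule for the calls: active = viability below 80% at one or more tested concentrations, flagged as toxic; inconclusive = replicate runs disagree on whether the viability criterion is met; inactive = viability at or above 80% at every dose.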

Key:
[1] = Vero E6 cell cytotoxicity, dose response, cytotoxicity control for PfM17LAP inhibitor project, set 2 (AID 602227); conditions: Vero E6 viability, CellTiter-Glo luminescence, 72 h; at 50 µM (top of the series)
Summary of the method: (§1)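 Test system: Vero E6 cells (African green monkey kidney), viability assay / Buffer or medium: E-MEM plus 10% FBS / Dosing: compound dose-response, 10 concentrations in 2-fold serial dilution / Schedule: 72 h compound exposure at 37 °C, 5% CO2 / Detection: CellTiter-Glo luminescence / Read-out basis: background-subtracted % viability vs DMSO wells, CC50 by 4-parameter fit bounded 0–100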

[2] = system: Vero E6 viability, CellTiter-Glo luminescence, 72 h; assay: as above
Summary of the method: as §1

| SMILES | viability [1] | CC50 [2] |
| --- | --- | --- |
| Cc1ccc(CC(=O)NO)cc1 | 102% (inactive) |  |
| CN(O)C(=O)Cc1ccc(OCc2ccccc2)cc1 |  | 24.8 µM |
| CCCCc1ccc(CC(=O)NO)cc1 |  | 34.7 µM |
| CCCCOc1ccc(CC(=O)N(C)O)cc1 |  | 27.2 µM |
| O=C(Cc1ccc(Oc2ccccc2)cc1)NO |  | 32.4 µM |
| CC(C)(C(=O)NO)c1ccccc1 | 102% (inactive) |  |
| CCCCCCCCCC(=O)NO |  | 25.2 µM |
| CCCCOc1ccc(CCC(=O)NO)cc1 |  | 29.1 µM |
| CCC(C)Oc1ccc(CC(=O)OC)cc1 (configuration not stated) | 102% (inactive) |  |
| COc1ccc(CC(=O)NO)cc1 | 95.7% (inactive) |  |
| CCCCOc1ccc(CC(=O)O)cc1 | 88.7% (inactive) |  |
| CCCCOc1ccc(CNc2c(N(C)O)c(=O)c2=O)cc1 | 90% (inactive) |  |
| CCCOc1ccc(CC(=O)OC)cc1 | 94.9% (inactive) |  |
| COC(=O)Cc1ccc(OCCN(C)C)cc1 | 94.5% (inactive) |  |
| COC(=O)Cc1ccc(OCC(C)C)cc1 | 101% (inactive) |  |
| CCCCOc1ccc(CNc2c(N(O)Cc3ccccc3)c(=O)c2=O)cc1 | 92.8% (inactive) |  |
| CCOc1ccc(CC(=O)NO)cc1 | 98.9% (inactive) |  |
